# Assays:
# CAKI-1 = test: Growth inhibition of human CAKI-1 cells after 48 hrs; type: functional; settings: CAKI-1, 48 h
# How it was run: (§1)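 NCI-60 human tumour cell line panel screen run at the US National Cancer Institute under its standard cytotoxicity protocol. It covers leukaemia, NSCLC, colon, CNS, melanoma, ovarian, renal, prostate and breast lines. An initial single-dose test was followed by five-dose testing with 48 h compound exposure.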
# [1] = Growth inhibition of human RXF393 cells after 48 hrs; type: functional; settings: RXF 393, 48 h; how it was run: as §1
# [2] = Growth inhibition of human UO31 cells after 48 hrs; type: functional; settings: UO-31, 48 h
# How it was run: (§2)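 Run by the NCI 58-cell-line screen under its standard cytotoxicity protocol. Compounds were first tested at a single dose, then at five doses. Cells were exposed to compound for 48 h.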
# DU-145 = test: Growth inhibition of human DU145 cells after 48 hrs; type: functional; settings: DU-145, 48 h; how it was run: as §1
# [3] = Growth inhibition of human BT549 cells after 48 hrs; type: functional; settings: BT-549, 48 h; how it was run: as §1
# MDA-MB-468 = test: Growth inhibition of human MDA-MB-468 cells after 48 hrs; type: functional; settings: MDA-MB-468, 48 h; how it was run: as §1
# MCF7 = test: Cytotoxicity against human MCF7 cells assessed as cell viability after 24 hrs incubation by MTT assay; type: functional, cell-based; settings: MCF7, 24 h
# How it was run: (§3)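 Cell lines came from DSMZ; primary human fibroblasts served as non-cancer controls. Cells were grown in medium with 10% FCS, seeded at 50,000 cells/ml, and grown 2 days at 37 °C, 10% CO2. Serial dilutions were then added for 24 h. MTT (final 0.5 mg/ml) was added for 2 h. Formazan was pelleted, PBS-washed, dissolved in isopropanol/0.4% HCl and read at 590 nm. Two parallel experiments were run. IC50 was taken as the concentration giving 50% of untreated-control absorbance.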
# A-431 = test: Cytotoxicity against human A431 cells assessed as cell viability after 24 hrs incubation by MTT assay; type: functional, cell-based; settings: A-431, 24 h; how it was run: as §3
# [4] = Octanol-water partition coefficient, log P of the compound by HPLC analysis; type: physicochemical
# How it was run: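 Lipophilicity was measured by reversed-phase HPLC on a Nucleosil C18 column with isocratic water/methanol (3:1) at 0.5 ml/min and UV detection at 230 and 245 nm. Dead time was set with thiourea (t0 0.728 min). Retention factor was k = (tR − t0)/t0, and log P came from a calibration against at least six reference compounds.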
# K562 = test: Growth inhibition of human K562 cells after 48 hrs; type: functional; settings: K562, 48 h; how it was run: as §1
# A549 = test: Growth inhibition of human A549/ATCC cells after 48 hrs; type: functional; settings: A549, 48 h; how it was run: as §1
# [5] = Growth inhibition of human EKVX cells after 48 hrs; type: functional; how it was run: as §1
# HOP-62 = test: Growth inhibition of human HOP62 cells after 48 hrs; type: functional; settings: HOP-62, 48 h; how it was run: as §1
# [6] = Growth inhibition of human HOP92 cells after 48 hrs; type: functional; settings: HOP-92, 48 h; how it was run: as §1
# NCI-H322M = test: Growth inhibition of human NCI-H322M cells after 48 hrs; type: functional; how it was run: as §1
# NCI-H460 = test: Growth inhibition of human NCI-H460 cells after 48 hrs; type: functional; settings: NCI-H460, 48 h, read-out: pLC50 (the source's name) (converted); how it was run: as §1
# NCI-H522 = test: Growth inhibition of human NCI-H522 cells after 48 hrs; type: functional; settings: NCI-H522, 48 h; how it was run: as §1
# [7] = Growth inhibition of human HCT116 cells after 48 hrs; type: functional; settings: HCT-116, 48 h; how it was run: as §1
# HT-29 = test: Growth inhibition of human HT-29 cells after 48 hrs; type: functional; settings: HT-29, 48 h; how it was run: as §1
# SW-620 = test: Growth inhibition of human SW620 cells after 48 hrs; type: functional; settings: SW-620, 48 h; how it was run: as §2
# SF-268 = test: Growth inhibition of human SF268 cells after 48 hrs; type: functional; settings: SF-268, 48 h; how it was run: as §1
# [8] = Growth inhibition of human SF539 cells after 48 hrs; type: functional; settings: SF-539, 48 h; how it was run: as §1
# U-251 = test: Growth inhibition of human U251 cells after 48 hrs; type: functional; settings: U-251, 48 h, read-out: pLC50 (the source's name) (converted); how it was run: as §2
# SK-MEL-28 = test: Growth inhibition of human SK-MEL-28 cells after 48 hrs; type: functional; settings: SK-MEL-28, 48 h; how it was run: as §1
# SK-MEL-5 = test: Growth inhibition of human SK-MEL-5 cells after 48 hrs; type: functional; settings: SK-MEL-5, 48 h; how it was run: as §2
# [9] = Growth inhibition of human UACC62 cells after 48 hrs; type: functional; settings: UACC-62, 48 h; how it was run: as §2
# IGROV-1 = test: Growth inhibition of human IGROV1 cells after 48 hrs; type: functional; settings: IGROV-1, 48 h; how it was run: as §1
# [10] = Growth inhibition of human OVCAR3 cells after 48 hrs; type: functional; settings: OVCAR-3, 48 h; how it was run: as §1
# [11] = Growth inhibition of human OVCAR8 cells after 48 hrs; type: functional; settings: OVCAR-8, 48 h; how it was run: as §1
# [12] = Growth inhibition of human NCI-ADR-RES cells after 48 hrs; type: functional; how it was run: as §1
# SK-OV-3 = test: Growth inhibition of human SKOV3 cells after 48 hrs; type: functional; settings: SK-OV-3, 48 h; how it was run: as §2
# [13] = read-out: pLC50 (the source's name) (converted)
compound,measurement,setting,value
COc1ccc(N(CC(=O)NCCC[Te]c2ccccc2)C(=O)CCSC2=C(C)C(=O)c3ccccc3C2=O)cc1,GI50,CAKI-1,3.09 µM
same,LC50,CAKI-1,21.4 µM
same,TGI,CAKI-1; read-out: pTGI (converted),6.17 µM
same,GI50,[1],1.86 µM
same,LC50,[1],7.94 µM
same,TGI,[1]; read-out: pTGI (converted),3.8 µM
same,GI50,[2],1.66 µM
same,LC50,[2],8.71 µM
same,TGI,[2]; read-out: pTGI (converted),2.19 µM
same,GI50,DU-145,0.955 µM
same,LC50,DU-145,4.9 µM
same,TGI,DU-145; read-out: pTGI (converted),2.19 µM
same,LC50 (concentration killing 50% of cells),[3],16.6 µM
same,GI50,MDA-MB-468,1.66 µM
same,LC50,MDA-MB-468,6.76 µM
same,TGI,MDA-MB-468; read-out: pTGI (converted),3.39 µM
same,IC50,MCF7,7 µM
same,IC50,A-431,1 µM
same,logP,[4],1.97
same,GI50,K562,1.95 µM
same,CC50,K562; [13],> 100 µM
same,TGI,K562; read-out: pTGI (converted),5.13 µM
same,GI50,A549,0.257 µM
same,CC50,A549; [13],3.47 µM
same,TGI,A549; read-out: pTGI (converted),0.724 µM
same,GI50,[5],0.38 µM
same,CC50,[5]; [13],> 100 µM
same,TGI,[5]; read-out: pTGI (converted),3.31 µM
same,GI50,HOP-62,0.339 µM
same,CC50,HOP-62; [13],3.8 µM
same,TGI,HOP-62; read-out: pTGI (converted),1 µM
same,GI50,[6],1.45 µM
same,CC50,[6]; [13],13.2 µM
same,TGI,[6]; read-out: pTGI (converted),3.98 µM
same,GI50,NCI-H322M,2.09 µM
same,CC50,NCI-H322M; [13],60.3 µM
same,TGI,NCI-H322M; read-out: pTGI (converted),6.03 µM
same,CC50,NCI-H460,4.68 µM
same,GI50,NCI-H522,1.07 µM
same,CC50,NCI-H522; [13],> 100 µM
same,TGI,NCI-H522; read-out: pTGI (converted),3.39 µM
same,GI50,[7],0.339 µM
same,CC50,[7]; [13],5.5 µM
same,TGI,[7]; read-out: pTGI (converted),1.29 µM
same,GI50,HT-29,1.62 µM
same,CC50,HT-29; [13],50.1 µM
same,TGI,HT-29; read-out: pTGI (converted),4.9 µM
same,GI50,SW-620,1.95 µM
same,CC50,SW-620; [13],45.7 µM
same,TGI,SW-620; read-out: pTGI (converted),5.62 µM
same,GI50,SF-268,0.468 µM
same,CC50,SF-268; [13],5.5 µM
same,TGI,SF-268; read-out: pTGI (converted),1.86 µM
same,GI50,[8],2.14 µM
same,CC50,[8]; [13],7.08 µM
same,TGI,[8]; read-out: pTGI (converted),3.89 µM
same,CC50,U-251,> 100 µM
same,GI50,SK-MEL-28,2.09 µM
same,CC50,SK-MEL-28; [13],12 µM
same,TGI,SK-MEL-28; read-out: pTGI (converted),4.68 µM
same,GI50,SK-MEL-5,1.62 µM
same,CC50,SK-MEL-5; [13],5.75 µM
same,TGI,SK-MEL-5; read-out: pTGI (converted),3.09 µM
same,GI50,[9],1.91 µM
same,CC50,[9]; [13],19.1 µM
same,TGI,[9]; read-out: pTGI (converted),4.9 µM
same,GI50,IGROV-1,0.776 µM
same,CC50,IGROV-1; [13],5.37 µM
same,TGI,IGROV-1; read-out: pTGI (converted),2.19 µM
same,GI50,[10],1.17 µM
same,CC50,[10]; [13],5.62 µM
same,TGI,[10]; read-out: pTGI (converted),2.04 µM
same,GI50,[11],0.589 µM
same,LC50,[11],30.9 µM
same,TGI,[11]; read-out: pTGI (converted),3.8 µM
same,GI50,[12],0.955 µM
same,LC50,[12],41.7 µM
same,TGI,[12]; read-out: pTGI (converted),5.01 µM
same,GI50,SK-OV-3,1.86 µM
same,CC50,SK-OV-3; [13],8.71 µM
same,TGI,SK-OV-3; read-out: pTGI (converted),3.98 µM
same,Retention_time,,0.938 min
